From PubChem
Hep lipid drop – modulators of hepatic lipid droplet formation; hit rate 0.4% among 240,000; AID 1656; inhibition, % at 6.5 µM; AML12 mouse hepatocytes, oleate lipid droplets, BODIPY imaging;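 active = lipid droplet intensity inhibited by at least 50%, with more than 500 cells counted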
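Assay system: AML12 hepatocytes (mouse) / Also added: 100 µM oleic acid challenge / Times: overnight treatment with compound plus oleate / Detection: high-content imaging of BODIPY-stained droplets and DAPI nuclei / Evaluation: % inhibition of lipid droplet signal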
TAG inh – triacylglycerol accumulation inhibition. H9c2 cells, Nile Red lipid (TAG) fluorescence; cells loaded with 200 µM oleic acid. inhibition, % at 12.5 µM. hit rate 0.66% among 230,000. AID 651582;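 active = pattern-corrected inhibition of lipid staining of at least 50% with the nuclear-stain viability signal not falling by more than 50%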;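 note: 0% = DMSO wells and 100% = triacsin C control wells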
Beta2AR agonist – agonists of human beta-2 adrenergic receptor inducing internalization | P07550 | Am2.2-beta2AR cells, FAP receptor internalization, flow cytometry | response, % (concentration not given with the values) | hit rate 0.43% among 340,000;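 active = response above a set limit, near 3 SD of response in nonfluorescent compounds, cut at about 42% in these data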
NTR1 agonist – agonists of human neurotensin receptor NTR1; P30989; NTR1-U2OS beta-arrestin-GFP spot imaging, agonist mode; activation, % at 20 µM; hit rate 0.17% among 330,000;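 active = activation at or above 40% of the spot to cytoplasm intensity ratio, with at least 20 cells analyzed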;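 note: 0% = DMSO without peptide and 100% = 100 nM NTR1 peptide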
Target sequence (P30989 whole entry, looked up): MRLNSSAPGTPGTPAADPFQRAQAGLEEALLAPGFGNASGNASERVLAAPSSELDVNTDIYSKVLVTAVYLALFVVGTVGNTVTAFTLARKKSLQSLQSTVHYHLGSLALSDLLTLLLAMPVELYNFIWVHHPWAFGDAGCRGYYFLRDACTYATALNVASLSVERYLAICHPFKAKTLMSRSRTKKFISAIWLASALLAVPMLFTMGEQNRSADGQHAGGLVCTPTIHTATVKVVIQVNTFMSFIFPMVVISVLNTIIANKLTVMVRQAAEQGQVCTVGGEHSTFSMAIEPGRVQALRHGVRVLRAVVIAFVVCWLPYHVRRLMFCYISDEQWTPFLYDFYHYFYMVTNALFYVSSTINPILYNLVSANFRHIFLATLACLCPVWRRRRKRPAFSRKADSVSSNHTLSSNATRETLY
GRK2 inh – human GRK2 inhibition via aptamer displacement | P25098 | bead flow cytometry, FAM-aptamer displacement from GRK2 | inhibition of aptamer binding, % at 10 µM | hit rate 0.59% among 330,000;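 active = inhibition of aptamer binding above 40%, roughly 3 SD of noise, on plates passing a quality check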;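 note: median bead fluorescence of bound FAM aptamer so fluorescent compounds give negative values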
Arrestin-AP2 inh – inhibitors of human beta-arrestin and AP2 interaction | inhibition, % at 10 µM | hit rate 0.31% among 340,000 | AID 504490 | FITC-arrestin peptide / GST-AP2 beads, flow cytometry; AP2 beta2 appendage carries R879A mutation;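 active = inhibition above a set limit, near 3 SD of compounds lacking own fluorescence, cut at about 54% in these data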;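 note: plate controls were DMSO wells for no effect and 5 µM unlabelled arrestin peptide for full effect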
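System: GST-AP2 R879A bound to glutathione beads, E. coli-expressed. Also added: 50 nM FITC-arrestin peptide. Schedule: compound with beads 12 min RT, then probe 1 h RT. Signal: bead flow cytometry, FITC channel. Read-out basis: percent response.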
Numbers without * were called inactive. An excerpt weighted towards active compounds, which were near 2% of everything screened.

What do the screens show for `Cc1ccc(N2C(=O)C3C(c4ccccc4)N4CCCN4C3(C)C2=O)cc1` (configuration not stated)?
Hep lipid drop: -2; Beta2AR agonist: 44*; NTR1 agonist: -2; GRK2 inh: 1; Arrestin-AP2 inh: 9

What do the screens show for `CCOc1ccc(/C=C2/SC(=O)NC2=S)cc1`?
Hep lipid drop: -14; Beta2AR agonist: 11; NTR1 agonist: 8; GRK2 inh: 6; Arrestin-AP2 inh: 10

Results for N=C1/C(=C\c2ccc(-c3cccc(Cl)c3)o2)C(=O)N=C2SC=C(c3ccccc3)N12 ?
Hep lipid drop: -26; Beta2AR agonist: 57*; NTR1 agonist: -1; GRK2 inh: 0; Arrestin-AP2 inh: 10

How did CCN1C/C(=C/c2cccc([N+](=O)[O-])c2)C(=O)/C(=C/c2cccc([N+](=O)[O-])c2)C1 do in these assays?
Hep lipid drop: 0; Beta2AR agonist: 87*; GRK2 inh: 0; Arrestin-AP2 inh: 16

How did COc1ccc(-c2csc(NC(=O)c3ccccc3NS(=O)(=O)c3ccc(C)cc3)n2)cc1 do in these assays?
Hep lipid drop: -60; Beta2AR agonist: 20; NTR1 agonist: 11; GRK2 inh: 3; Arrestin-AP2 inh: -1

What do the screens show for `CCCCCc1cc(=O)oc2c(C(CCN3CCCC(C)C3)c3ccc(OC)cc3)c(OC)cc(OC)c12` (configuration not stated)?
Hep lipid drop: 39; TAG inh: 96*; Beta2AR agonist: 34; NTR1 agonist: 34; GRK2 inh: 0; Arrestin-AP2 inh: 16

What do the screens show for `S=C(NCc1cccnc1)Nc1ccc(Oc2ccc(Cl)cc2)cc1`?
Hep lipid drop: -3; TAG inh: -7; Beta2AR agonist: -12; NTR1 agonist: 5; GRK2 inh: 0; Arrestin-AP2 inh: 28

What do the screens show for `COc1ccc2o/c(=N\O)c(C(=O)Nc3ccccc3OC)cc2c1`?
Hep lipid drop: -9; Beta2AR agonist: 53*; NTR1 agonist: 13; GRK2 inh: 0; Arrestin-AP2 inh: 5

What do the screens show for `COc1ccc(C2Nc3ccc4ccccc4c3-c3c2c(=O)oc2ccccc32)cc1` (configuration not stated)?
Hep lipid drop: 2; Beta2AR agonist: 23; NTR1 agonist: 3; GRK2 inh: 2; Arrestin-AP2 inh: 9

Results for CC1CN(S(=O)(=O)c2ccc(Cl)c(C(F)(F)F)c2)CC(C)O1 (configuration not stated) ?
Hep lipid drop: 10; Beta2AR agonist: 7; NTR1 agonist: -2; GRK2 inh: 1; Arrestin-AP2 inh: 70*

Results for Cc1ccccc1NC(=O)NCCCCc1ccccc1 ?
Hep lipid drop: -1; TAG inh: -13; Beta2AR agonist: -3; NTR1 agonist: -1; GRK2 inh: 1; Arrestin-AP2 inh: 33

What do the screens show for `COc1ccc(-c2c3c(cc4ncn(Cc5ccccc5)c24)COC3=O)cc1`?
TAG inh: -11; Beta2AR agonist: -7; NTR1 agonist: 2; GRK2 inh: 0; Arrestin-AP2 inh: 32

How did CCCCOc1ccc(C(=O)NCC(=O)NNC(=O)C2COc3ccccc3O2)cc1 (configuration not stated) do in these assays?
TAG inh: -7; Beta2AR agonist: -3; NTR1 agonist: 1; GRK2 inh: 0; Arrestin-AP2 inh: -13

How did COc1ccccc1C(=O)NCC(=O)OCC(=O)c1cccc2ccccc12 do in these assays?
TAG inh: -8; Beta2AR agonist: 2; NTR1 agonist: -1; GRK2 inh: 4; Arrestin-AP2 inh: 24

Results for Cc1ccc(C)c(NC(=O)C2CCCN(S(=O)(=O)c3c(C)nn(C)c3C)C2)c1 (configuration not stated) ?
Hep lipid drop: -3; Beta2AR agonist: -8; NTR1 agonist: -1; GRK2 inh: 3; Arrestin-AP2 inh: 28

Results for COc1ccc(C(=O)OCc2ccccc2C#N)cc1S(=O)(=O)N1CCOCC1 ?
TAG inh: 7

Results for CCOc1ccc(N(CC(=O)Nc2ccccc2C)S(=O)(=O)c2c(C)noc2C)cc1 ?
TAG inh: 70*; Beta2AR agonist: 21; NTR1 agonist: 2; GRK2 inh: 0; Arrestin-AP2 inh: -2

Results for Cc1cc(C)n2nc(SCC(=O)N(CCC#N)c3ccc(F)cc3)nc2n1 ?
TAG inh: -1; Beta2AR agonist: -3; NTR1 agonist: -2; GRK2 inh: 0; Arrestin-AP2 inh: -5

How did Cc1ccc(C)c(C(O)c2ncc(-c3ccc4ccccc4c3)[nH]2)c1 (configuration not stated) do in these assays?
TAG inh: -14

Results for O=C(/C=C/c1cccc(C(F)(F)F)c1)NNC(=O)c1ccncc1 ?
TAG inh: 7; Beta2AR agonist: -3; NTR1 agonist: 3; Arrestin-AP2 inh: 11

How did Cc1ccc(NC(=O)Cn2nnc(C(=O)NCCc3ccccc3)c2N)c(C)c1 do in these assays?
Hep lipid drop: 3; Beta2AR agonist: 0; NTR1 agonist: 0; GRK2 inh: 0; Arrestin-AP2 inh: 6

Results for N#Cc1ccc(OCC(=O)OCC(=O)c2ccc[nH]2)cc1 ?
TAG inh: -11; Beta2AR agonist: 49*; NTR1 agonist: 0; Arrestin-AP2 inh: -2

How did Cc1cc(=O)oc2cc(OCc3ccc(C(=O)OCC(=O)Nc4ccc(N(C)C)cc4)cc3)ccc12 do in these assays?
Hep lipid drop: -1; TAG inh: -9; Beta2AR agonist: 49*; NTR1 agonist: 0; Arrestin-AP2 inh: -1

Results for CC(=NNc1nc2ccccc2o1)c1ncccn1 ?
TAG inh: 51*; Beta2AR agonist: 5; Arrestin-AP2 inh: 4

How did C=CCNCc1ccc(C(=O)NCCCCCCC)cc1[N+](=O)[O-] do in these assays?
TAG inh: -3; Beta2AR agonist: 7; NTR1 agonist: 9; GRK2 inh: 0; Arrestin-AP2 inh: 8

Results for CCCC(=O)OCCNc1cc(SCCC(=O)OC)c2nonc2c1[N+](=O)[O-] ?
Hep lipid drop: -22; Beta2AR agonist: 18; NTR1 agonist: 8; GRK2 inh: 0; Arrestin-AP2 inh: 0

How did Nc1ccc(N)c(C(=O)O)c1 do in these assays?
TAG inh: 6; Beta2AR agonist: 7; NTR1 agonist: 2; GRK2 inh: 88*; Arrestin-AP2 inh: 33

Results for Cc1ccc(S(=O)(=O)NC2=C(N3CCN(Cc4ccccc4)CC3)C(=O)c3ccccc3C2=O)cc1 ?
Hep lipid drop: -1; Beta2AR agonist: 53*; NTR1 agonist: 1; GRK2 inh: 0; Arrestin-AP2 inh: -8

What do the screens show for `O=C1C2C3C=CC(C3)C2C(=O)N1c1cccc2cccnc12` (configuration not stated)?
TAG inh: -4; Beta2AR agonist: 9; NTR1 agonist: 1; GRK2 inh: 2; Arrestin-AP2 inh: -2

What do the screens show for `CCN(CC)CCNC(=O)c1cc2c(-c3ccc(Cl)cc3)nn(C)c2s1`?
TAG inh: 65*; Beta2AR agonist: 9; NTR1 agonist: 4; GRK2 inh: 0; Arrestin-AP2 inh: -1
